Experimental data taken from ChEMBL document CHEMBL4819075, “Discovery of a potent, selective, and covalent ZAP-70 kinase inhibitor” (Eur J Med Chem, 2021).
The source made the active and inactive calls. The calls are words filed in the database; no cut-off is given here.

Experiments:
[1] = molecular target: Proto-oncogene tyrosine-protein kinase Src (Homo sapiens, UniProt P12931); test: Inhibition of SRC (unknown origin)
[2] = Inhibition of anti-CD3/CD28 antibodies-stimulated BALB/c mouse CD4+ T cell proliferation at 400 nM measured after 48 hrs by [3H]thymidine incorporation based beta scintillation counting analysis; type: functional; conditions: CD4+ve Th
How it was run: (§1)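 Purified BALB/c splenic CD4+ T cells stimulated with anti-CD3 plus anti-CD28 in RPMI 1640/10% FBS with compound (DMSO stock diluted in medium). After 48 h, cultures pulsed with [³H]thymidine 0.5 µCi/well. Incorporated radioactivity counted by beta scintillation.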

[3] = Inhibition of anti-CD3/CD28 antibodies-stimulated BALB/c mouse CD4+ T cell activation assessed as frequency of CD4+/CD69+ T cells at 200 nM measured after 48 hrs by flow cytometric analysis (reference value: 14.9%); type: functional, CD4+ve Th; parameters: scale not given: the % may be the effect or the level left
How it was run: (§2)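 Purified BALB/c splenic CD4+ T cells (negative selection) stimulated with anti-CD3 plus anti-CD28 in RPMI 1640/10% FBS with compound for 24 or 48 h. Cells Fc-blocked with anti-CD16/CD32, then stained with FITC-CD3, PE-CD25, APC-CD4 and BV421-CD69. Analyzed by flow cytometry. Data as mean ± SD; one-way ANOVA with Dunnett's test.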

[4] = Inhibition of anti-CD3/CD28 antibodies-stimulated BALB/c mouse CD4+ T cell activation assessed as frequency of CD4+/CD69+ T cells at 400 nM measured after 48 hrs by flow cytometric analysis (reference value: 14.9%); type: functional, CD4+ve Th; parameters: scale not given: the % may be the effect or the level left; how it was run: as §2
[5] = molecular target: Tyrosine-protein kinase SYK (Homo sapiens, UniProt P43405); test: Inhibition of N-terminal GST-fused human recombinant full length SYK (1 to 635 residues) expressed in baculovirus-infected Sf21 cells using FAM-22 peptide as substrate preincubated with enzyme for 10 mins followed by substrate addition for 30 mins in presence of ATP by caliper mobility shift assay
[6] = molecular target: T1, Tyrosine-protein kinase ZAP-70 (Homo sapiens) (UniProt P43403); test: Covalent binding affinity at C346 residue of N-terminal GST-fused human recombinant full length ZAP70 (1 to 619 residues) expressed in baculovirus-infected Sf21 cells at 55 nM preincubated for 5 mins followed by DTT challenge for 10 mins and measured after 18 hrs following trypsin digestion by mass spectrometry; conditions: time 1095.0 min
T1 sequence (whole entry): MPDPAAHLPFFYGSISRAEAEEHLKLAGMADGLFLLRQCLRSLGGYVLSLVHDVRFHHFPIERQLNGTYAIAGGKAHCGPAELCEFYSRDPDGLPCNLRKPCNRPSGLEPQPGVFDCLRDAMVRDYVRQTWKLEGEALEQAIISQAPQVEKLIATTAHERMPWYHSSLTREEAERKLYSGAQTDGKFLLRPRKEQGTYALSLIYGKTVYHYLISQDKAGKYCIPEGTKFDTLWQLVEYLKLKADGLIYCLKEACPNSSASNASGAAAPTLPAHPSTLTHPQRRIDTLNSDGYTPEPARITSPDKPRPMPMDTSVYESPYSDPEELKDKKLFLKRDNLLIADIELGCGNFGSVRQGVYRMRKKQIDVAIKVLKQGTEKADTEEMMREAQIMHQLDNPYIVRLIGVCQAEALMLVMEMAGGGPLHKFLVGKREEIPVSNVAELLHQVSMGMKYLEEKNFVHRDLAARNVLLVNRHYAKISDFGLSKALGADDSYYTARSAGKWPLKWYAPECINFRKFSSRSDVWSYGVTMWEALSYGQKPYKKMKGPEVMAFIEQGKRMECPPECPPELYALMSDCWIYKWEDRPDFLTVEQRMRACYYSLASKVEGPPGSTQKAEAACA
How it was run: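 Recombinant ZAP-70 at 75 nM final in assay buffer (0.01% Triton X-100, 50 mM HEPES, 5 mM MgCl₂, 1 mM MnCl₂). Compound added to 55 nM final and incubated 5 min at 28 °C. DTT then added to 2 mM final for 10 min at room temperature. Trypsin digestion at 37 °C for 18 h, stopped with TFA, C18 desalting. Modified sites mapped by nano-LC–MS/MS.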

[7] = Inhibition of anti-CD3/CD28 antibodies-stimulated BALB/c mouse CD4+ T cell activation assessed as frequency of CD4+/CD69+ T cells at 400 nM measured after 24 hrs by flow cytometric analysis (reference value: 2.51%); type: functional, CD4+ve Th; parameters: scale not given: the % may be the effect or the level left; how it was run: as §2
[8] = Inhibition of anti-CD3/CD28 antibodies-stimulated BALB/c mouse CD4+ T cell activation assessed as frequency of CD4+/CD69+ T cells at 100 nM measured after 24 hrs by flow cytometric analysis (reference value: 2.51%); type: functional, CD4+ve Th; parameters: scale not given: the % may be the effect or the level left; how it was run: as §2
[9] = molecular target: T2, Tyrosine-protein kinase ZAP-70 (Homo sapiens, UniProt P43403); test: Inhibition of N-terminal GST-fused human recombinant full length ZAP70 (1 to 619 residues) expressed in baculovirus-infected Sf21 cells using FAM-22 peptide as substrate preincubated with enzyme for 10 mins followed by substrate addition for 30 mins in presence of ATP by caliper mobility shift assay
T2 sequence (P43403 whole entry): T1 sequence (whole entry)

[10] = system: CD4+ve Th; test: Inhibition of anti-CD3/CD28 antibodies stimulated-IFN-gamma production in BALB/c mouse CD4+ T cells at 100 to 400 nM measured after 48 hrs by ELISA; type: functional, cell-based; conditions: dose 100-400 nM
How it was run: (§3)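 Supernatants of BALB/c splenic CD4+ T cells, purified by immunomagnetic negative selection (>98% purity). Cells stimulated with anti-CD3 (5 µg/ml) plus anti-CD28 (2 µg/ml) in RPMI 1640 with 10% FBS and penicillin/streptomycin at 37 °C, 5% CO₂. Compound is given from DMSO stock diluted in medium at increasing concentrations for 48 h. Mouse IFN-γ or IL-4 measured by ELISA kit.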

[11] = molecular target: Tyrosine-protein kinase BTK (Homo sapiens, UniProt Q06187); test: Inhibition of BTK (unknown origin)
[12] = system: CD4+ve Th; test: Inhibition of anti-CD3/CD28 antibodies-stimulated BALB/c mouse CD4+ T cell division measured after 72 hrs by CFSE-labeled flow cytometry; type: functional, tissue-based; conditions: dose 100-400 nM
How it was run: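 Purified BALB/c CD4+ T cells labeled with CFSE at 37 °C for 5 min and washed in RPMI 1640/20% FBS. Cells cultured with anti-CD3 ([…]) plus anti-CD28 ([…]) in RPMI 1640/10% FBS with compound for 72 h. Division read as CFSE dilution by flow cytometry.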

[13] = molecular target: Tyrosine-protein kinase HCK (Homo sapiens, UniProt P08631); test: Inhibition of HCK (unknown origin)
[14] = molecular target: Tyrosine-protein kinase JAK2 (Homo sapiens, UniProt O60674); test: Inhibition of JAK2 (unknown origin)
[15] = molecular target: Tyrosine-protein kinase Lck (Homo sapiens, UniProt P06239); test: Inhibition of LCK (unknown origin)
[16] = molecular target: Tyrosine-protein kinase ABL1 (Homo sapiens, UniProt P00519); test: Inhibition of ABL (unknown origin)
[17] = molecular target: Non-receptor tyrosine-protein kinase TYK2 (Homo sapiens, UniProt P29597); test: Inhibition of TYK2 (unknown origin)
[18] = molecular target: Tyrosine-protein kinase JAK1 (Homo sapiens, UniProt P23458); test: Inhibition of JAK1 (unknown origin)
[19] = system: CD4+ve Th; test: Inhibition of anti-CD3/CD28 antibodies-stimulated BALB/c mouse CD4+ T cell proliferation measured after 48 hrs by [3H]thymidine incorporation based beta scintillation counting analysis; type: functional, tissue-based; conditions: dose 100-400 nM; how it was run: as §1
[20] = Inhibition of anti-CD3/CD28 antibodies-stimulated BALB/c mouse CD4+ T cell activation assessed as frequency of CD4+/CD69+ T cells at 200 nM measured after 24 hrs by flow cytometric analysis (reference value: 2.51%); type: functional, CD4+ve Th; parameters: scale not given: the % may be the effect or the level left; how it was run: as §2
[21] = Inhibition of anti-CD3/CD28 antibodies-stimulated BALB/c mouse CD4+ T cell activation assessed as frequency of CD4+/CD69+ T cells at 100 nM measured after 48 hrs by flow cytometric analysis (reference value: 14.9%); type: functional, CD4+ve Th; parameters: scale not given: the % may be the effect or the level left; how it was run: as §2
[22] = molecular target: T3, Tyrosine-protein kinase ITK/TSK (Homo sapiens, UniProt Q08881); test: Inhibition of ITK (unknown origin)
T3 sequence (Q08881 whole entry): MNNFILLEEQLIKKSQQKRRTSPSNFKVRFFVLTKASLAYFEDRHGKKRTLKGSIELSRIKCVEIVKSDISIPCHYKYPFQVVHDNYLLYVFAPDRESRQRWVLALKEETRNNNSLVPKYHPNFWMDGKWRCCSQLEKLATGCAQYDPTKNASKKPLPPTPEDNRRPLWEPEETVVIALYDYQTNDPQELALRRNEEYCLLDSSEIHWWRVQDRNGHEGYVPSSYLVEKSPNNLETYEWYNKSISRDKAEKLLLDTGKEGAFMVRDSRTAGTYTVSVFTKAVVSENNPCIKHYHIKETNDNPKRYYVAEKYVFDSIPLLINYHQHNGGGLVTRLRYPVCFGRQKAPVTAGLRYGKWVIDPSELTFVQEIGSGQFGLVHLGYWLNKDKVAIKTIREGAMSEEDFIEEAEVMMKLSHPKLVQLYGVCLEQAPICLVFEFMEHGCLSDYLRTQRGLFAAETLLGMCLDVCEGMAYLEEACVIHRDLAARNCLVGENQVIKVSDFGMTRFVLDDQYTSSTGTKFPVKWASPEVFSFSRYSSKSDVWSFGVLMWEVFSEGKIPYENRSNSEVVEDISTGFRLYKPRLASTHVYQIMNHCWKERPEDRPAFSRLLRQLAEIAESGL

[23] = system: CD4+ve Th; test: Inhibition of anti-CD3/CD28 antibodies stimulated-IL-4 production in BALB/c mouse CD4+ T cells at 100 to 400 nM measured after 48 hrs by ELISA; type: functional, cell-based; conditions: dose 100-400 nM; how it was run: as §3
[24] = system: CD4+ve Th; test: Inhibition of anti-CD3/CD28 antibodies-stimulated BALB/c mouse CD4+ T cell activation assessed as reduction in CD25 expression measured after 24 to 48 hrs by flow cytometric analysis; type: functional, tissue-based; conditions: time 24-48 hrs; how it was run: as §2

Tyrosine-protein kinase ABL1, sequence (P00519 whole entry): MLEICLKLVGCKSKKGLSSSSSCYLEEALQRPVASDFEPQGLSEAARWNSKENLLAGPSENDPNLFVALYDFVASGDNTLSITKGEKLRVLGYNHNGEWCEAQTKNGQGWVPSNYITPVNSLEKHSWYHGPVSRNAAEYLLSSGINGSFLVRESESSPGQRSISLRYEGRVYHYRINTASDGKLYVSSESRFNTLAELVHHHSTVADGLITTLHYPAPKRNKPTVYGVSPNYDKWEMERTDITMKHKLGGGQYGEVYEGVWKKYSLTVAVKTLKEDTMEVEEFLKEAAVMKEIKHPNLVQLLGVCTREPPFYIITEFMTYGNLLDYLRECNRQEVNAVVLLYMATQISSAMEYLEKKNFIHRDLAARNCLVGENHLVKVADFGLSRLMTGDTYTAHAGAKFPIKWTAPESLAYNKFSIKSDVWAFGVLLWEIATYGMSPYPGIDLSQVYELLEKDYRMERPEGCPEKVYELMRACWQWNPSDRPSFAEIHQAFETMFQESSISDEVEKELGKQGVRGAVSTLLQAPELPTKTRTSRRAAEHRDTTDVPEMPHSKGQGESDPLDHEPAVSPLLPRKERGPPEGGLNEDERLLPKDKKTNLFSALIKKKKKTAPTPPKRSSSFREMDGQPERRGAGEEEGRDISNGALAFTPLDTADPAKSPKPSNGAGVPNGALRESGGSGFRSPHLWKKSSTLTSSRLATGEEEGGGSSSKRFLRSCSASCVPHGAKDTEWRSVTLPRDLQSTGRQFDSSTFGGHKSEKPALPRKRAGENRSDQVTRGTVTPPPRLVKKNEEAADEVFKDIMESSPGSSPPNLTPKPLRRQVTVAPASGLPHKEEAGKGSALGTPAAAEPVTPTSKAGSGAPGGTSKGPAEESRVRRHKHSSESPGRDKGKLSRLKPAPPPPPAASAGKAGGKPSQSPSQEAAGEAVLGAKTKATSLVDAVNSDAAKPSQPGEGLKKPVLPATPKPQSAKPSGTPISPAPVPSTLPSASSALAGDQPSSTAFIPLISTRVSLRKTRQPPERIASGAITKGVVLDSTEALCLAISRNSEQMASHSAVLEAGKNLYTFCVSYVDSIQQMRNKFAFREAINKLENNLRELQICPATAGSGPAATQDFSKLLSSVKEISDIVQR
Non-receptor tyrosine-protein kinase TYK2, sequence (P29597 whole entry): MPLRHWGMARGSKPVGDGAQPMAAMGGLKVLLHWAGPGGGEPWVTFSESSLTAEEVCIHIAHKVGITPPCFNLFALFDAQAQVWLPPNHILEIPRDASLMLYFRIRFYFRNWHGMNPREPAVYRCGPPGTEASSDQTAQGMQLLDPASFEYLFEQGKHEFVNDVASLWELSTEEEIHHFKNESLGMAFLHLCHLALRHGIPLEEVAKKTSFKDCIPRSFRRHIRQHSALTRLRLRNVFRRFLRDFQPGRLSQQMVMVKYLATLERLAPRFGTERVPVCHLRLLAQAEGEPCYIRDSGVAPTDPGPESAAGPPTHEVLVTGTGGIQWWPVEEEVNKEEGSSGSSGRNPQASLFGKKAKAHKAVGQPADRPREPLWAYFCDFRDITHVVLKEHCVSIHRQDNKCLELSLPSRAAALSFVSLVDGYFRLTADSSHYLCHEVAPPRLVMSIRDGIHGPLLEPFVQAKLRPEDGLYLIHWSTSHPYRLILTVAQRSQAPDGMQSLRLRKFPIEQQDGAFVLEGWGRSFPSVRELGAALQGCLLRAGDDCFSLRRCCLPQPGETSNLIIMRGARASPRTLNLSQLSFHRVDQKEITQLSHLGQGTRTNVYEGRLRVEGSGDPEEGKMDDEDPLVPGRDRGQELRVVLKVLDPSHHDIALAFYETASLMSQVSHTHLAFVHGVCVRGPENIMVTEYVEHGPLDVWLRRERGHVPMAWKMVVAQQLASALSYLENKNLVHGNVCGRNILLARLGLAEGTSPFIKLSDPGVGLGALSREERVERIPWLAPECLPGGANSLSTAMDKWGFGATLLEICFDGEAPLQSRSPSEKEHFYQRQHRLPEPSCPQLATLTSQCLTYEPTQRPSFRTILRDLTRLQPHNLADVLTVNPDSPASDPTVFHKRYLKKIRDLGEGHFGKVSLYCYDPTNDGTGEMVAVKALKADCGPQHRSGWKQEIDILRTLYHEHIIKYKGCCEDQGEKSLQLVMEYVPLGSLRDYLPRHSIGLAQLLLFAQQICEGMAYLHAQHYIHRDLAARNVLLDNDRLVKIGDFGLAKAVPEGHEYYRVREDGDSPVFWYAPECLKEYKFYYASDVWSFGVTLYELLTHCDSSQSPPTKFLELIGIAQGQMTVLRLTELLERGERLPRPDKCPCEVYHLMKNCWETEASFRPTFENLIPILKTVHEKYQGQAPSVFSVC
Tyrosine-protein kinase Lck, sequence (P06239 whole entry): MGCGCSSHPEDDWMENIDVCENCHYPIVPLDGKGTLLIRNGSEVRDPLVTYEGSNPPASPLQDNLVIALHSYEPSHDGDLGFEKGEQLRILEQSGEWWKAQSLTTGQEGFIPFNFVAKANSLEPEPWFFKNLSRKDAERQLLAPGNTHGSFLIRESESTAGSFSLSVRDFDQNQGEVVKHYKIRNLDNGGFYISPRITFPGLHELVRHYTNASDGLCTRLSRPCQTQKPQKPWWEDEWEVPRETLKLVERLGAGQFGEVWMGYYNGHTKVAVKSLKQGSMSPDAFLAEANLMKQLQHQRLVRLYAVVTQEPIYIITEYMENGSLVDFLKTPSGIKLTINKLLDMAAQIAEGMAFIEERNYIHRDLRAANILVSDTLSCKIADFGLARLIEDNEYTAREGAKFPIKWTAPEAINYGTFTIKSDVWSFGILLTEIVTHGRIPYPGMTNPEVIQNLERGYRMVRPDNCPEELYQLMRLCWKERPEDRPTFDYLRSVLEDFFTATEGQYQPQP
Tyrosine-protein kinase JAK2, sequence (O60674 whole entry): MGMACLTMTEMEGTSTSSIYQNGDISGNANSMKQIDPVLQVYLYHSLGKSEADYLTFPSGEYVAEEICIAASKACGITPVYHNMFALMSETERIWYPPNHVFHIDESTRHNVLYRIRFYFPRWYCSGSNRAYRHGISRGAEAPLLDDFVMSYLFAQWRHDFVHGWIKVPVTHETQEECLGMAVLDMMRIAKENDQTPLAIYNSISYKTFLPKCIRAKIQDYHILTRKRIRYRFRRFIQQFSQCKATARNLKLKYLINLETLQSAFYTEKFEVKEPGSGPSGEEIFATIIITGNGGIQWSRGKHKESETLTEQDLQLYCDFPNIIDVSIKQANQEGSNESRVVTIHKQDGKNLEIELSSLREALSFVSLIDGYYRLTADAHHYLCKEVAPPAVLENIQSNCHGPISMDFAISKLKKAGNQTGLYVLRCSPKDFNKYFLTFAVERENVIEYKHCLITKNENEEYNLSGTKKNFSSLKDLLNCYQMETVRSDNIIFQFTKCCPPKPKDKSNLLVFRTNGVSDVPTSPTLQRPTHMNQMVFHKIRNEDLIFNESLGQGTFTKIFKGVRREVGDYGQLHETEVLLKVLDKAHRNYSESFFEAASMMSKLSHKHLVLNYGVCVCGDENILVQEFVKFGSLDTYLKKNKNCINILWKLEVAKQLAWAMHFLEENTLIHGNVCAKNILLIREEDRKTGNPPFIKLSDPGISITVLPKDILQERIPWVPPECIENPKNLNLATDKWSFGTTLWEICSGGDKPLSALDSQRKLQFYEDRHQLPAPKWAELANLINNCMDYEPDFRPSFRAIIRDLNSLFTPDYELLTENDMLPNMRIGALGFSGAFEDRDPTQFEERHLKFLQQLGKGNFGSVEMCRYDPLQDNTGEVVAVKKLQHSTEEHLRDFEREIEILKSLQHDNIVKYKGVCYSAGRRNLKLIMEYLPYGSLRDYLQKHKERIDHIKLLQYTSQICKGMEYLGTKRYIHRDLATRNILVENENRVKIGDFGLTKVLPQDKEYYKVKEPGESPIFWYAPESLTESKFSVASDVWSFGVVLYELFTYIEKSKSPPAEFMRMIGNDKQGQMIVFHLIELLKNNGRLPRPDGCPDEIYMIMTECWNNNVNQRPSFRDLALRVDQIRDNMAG
Proto-oncogene tyrosine-protein kinase Src, sequence (P12931 2-536 limits assumed): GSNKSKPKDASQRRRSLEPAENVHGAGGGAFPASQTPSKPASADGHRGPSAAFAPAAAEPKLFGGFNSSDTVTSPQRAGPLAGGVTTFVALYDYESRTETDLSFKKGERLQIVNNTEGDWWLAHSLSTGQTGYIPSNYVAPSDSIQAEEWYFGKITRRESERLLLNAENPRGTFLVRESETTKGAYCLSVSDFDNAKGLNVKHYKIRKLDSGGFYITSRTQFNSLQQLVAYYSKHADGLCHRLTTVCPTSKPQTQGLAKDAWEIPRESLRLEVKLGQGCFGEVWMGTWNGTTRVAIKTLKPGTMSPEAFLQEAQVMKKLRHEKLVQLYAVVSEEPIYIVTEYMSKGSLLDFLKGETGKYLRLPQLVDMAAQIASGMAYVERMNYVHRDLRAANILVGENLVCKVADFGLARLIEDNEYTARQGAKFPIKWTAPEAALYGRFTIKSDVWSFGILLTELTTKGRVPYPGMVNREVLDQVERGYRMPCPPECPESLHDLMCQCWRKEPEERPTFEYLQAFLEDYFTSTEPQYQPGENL
Tyrosine-protein kinase HCK, sequence (P08631 whole entry): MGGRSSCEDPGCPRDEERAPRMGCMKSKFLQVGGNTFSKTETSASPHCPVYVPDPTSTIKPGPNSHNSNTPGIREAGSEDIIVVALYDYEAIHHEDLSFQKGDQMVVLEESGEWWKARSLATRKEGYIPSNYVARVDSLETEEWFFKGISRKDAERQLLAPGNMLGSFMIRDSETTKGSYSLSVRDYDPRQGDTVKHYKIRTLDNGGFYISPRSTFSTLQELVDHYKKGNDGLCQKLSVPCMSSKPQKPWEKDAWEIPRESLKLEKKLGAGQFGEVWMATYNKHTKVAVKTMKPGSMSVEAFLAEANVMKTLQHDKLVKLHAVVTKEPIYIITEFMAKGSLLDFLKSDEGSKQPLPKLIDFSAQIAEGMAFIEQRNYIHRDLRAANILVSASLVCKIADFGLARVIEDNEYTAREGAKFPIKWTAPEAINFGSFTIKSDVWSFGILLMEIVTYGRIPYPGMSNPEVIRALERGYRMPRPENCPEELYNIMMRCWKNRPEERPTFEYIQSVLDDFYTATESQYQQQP

With `COc1cc(Nc2nc(NCc3cccc(NC(=O)CCl)c3)n3ccnc3c2C(N)=O)cc(OC)c1` the IC50 [1] was greater than 1000 nM, the inhibition at 0.4 µM [2] was 100% and the Activity [3] was 4.47%. For the same molecule, the Activity [4] was 3.64%, the IC50 [5] was greater than 1000 nM and the Activity [6] was “Active”. It also gave an Activity [7] of 0.925%, an Activity [8] of 1.55% and an IC50 [9] of 55 nM. For the same molecule, the inhibition [10] was “Active”, the IC50 [11] was greater than 1000 nM and the inhibition [12] was “Dose-Dependent Effect”. It also gave an IC50 [13] greater than 1000 nM, an IC50 [14] greater than 1000 nM and an IC50 [15] greater than 1000 nM. For the same molecule, the IC50 [16] was greater than 1000 nM, the IC50 [17] was greater than 1000 nM and the IC50 [18] was greater than 1000 nM. For the same molecule, the inhibition [19] was “Dose-Dependent Effect”, the Activity [20] was 0.932% and the Activity [21] was 9.83%. The IC50 [22] was greater than 1000 nM, the inhibition [23] was “Active” and the inhibition [24] was “Active”.
